Measurements published in ChEMBL document CHEMBL1131287, “Design, synthesis, and biological activities of potent and selective somatostatin analogues incorporating novel peptoid residues” (J Med Chem, 1998).
pKd, pKi: −log10 of the molar value. Square brackets hold non-standard residues; d marks the D form. Peptide text beside a SMILES is read from it.

How the values were obtained:
Assay type in all cases: cell-based
[1] = target: T1, Somatostatin receptor type 5 (Homo sapiens, UniProt P35346); experiment: In vitro inhibition of radioligand binding to human Somatostatin receptor type 5 expressed in CHO-K1 cells.
T1 sequence (P35346 whole entry): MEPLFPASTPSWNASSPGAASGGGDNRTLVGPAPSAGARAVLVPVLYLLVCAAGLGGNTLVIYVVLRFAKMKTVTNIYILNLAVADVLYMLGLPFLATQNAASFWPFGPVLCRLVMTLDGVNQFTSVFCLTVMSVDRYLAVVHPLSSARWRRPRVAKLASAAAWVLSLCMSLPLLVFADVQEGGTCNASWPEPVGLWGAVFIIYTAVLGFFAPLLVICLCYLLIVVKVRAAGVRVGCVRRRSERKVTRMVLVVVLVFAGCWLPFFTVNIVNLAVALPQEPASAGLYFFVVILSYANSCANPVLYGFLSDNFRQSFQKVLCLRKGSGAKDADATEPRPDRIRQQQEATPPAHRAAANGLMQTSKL
Outline: (§1)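 Membranes from CHO-K1 clones stably expressing the hsst subtype (pCMV, G418-selected), washed in 50 mM Tris-HCl. Stopped by PEI-treated GF/C filtration. Specific binding was defined against 1000 nM SRIF-14.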

[2] = target: T2, Somatostatin receptor type 3 (Homo sapiens, UniProt P32745); experiment: In vitro inhibition of radioligand binding to human somatostatin receptor (hsst3) expressed in CHO cells.
T2 sequence (P32745 whole entry): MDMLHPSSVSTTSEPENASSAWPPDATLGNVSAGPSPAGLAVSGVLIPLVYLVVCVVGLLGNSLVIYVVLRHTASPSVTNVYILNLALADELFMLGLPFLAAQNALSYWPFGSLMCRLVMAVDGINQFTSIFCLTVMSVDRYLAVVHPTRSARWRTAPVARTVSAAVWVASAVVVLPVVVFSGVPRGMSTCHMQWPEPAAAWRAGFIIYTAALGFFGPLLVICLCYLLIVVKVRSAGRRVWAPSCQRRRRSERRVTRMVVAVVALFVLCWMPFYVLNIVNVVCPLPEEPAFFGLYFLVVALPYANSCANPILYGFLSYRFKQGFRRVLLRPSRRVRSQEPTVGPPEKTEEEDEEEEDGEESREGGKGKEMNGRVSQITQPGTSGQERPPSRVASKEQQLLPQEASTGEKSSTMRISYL
Outline: (§2)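 Competition binding on cell or membrane homogenates in 10 mM HEPES pH 7.5 with 0.5% BSA, 5 mM MgCl2 and 5 μg/mL bacitracin, 1 h at room temperature. Nonspecific binding with 1 μM SRIF14. Gamma counting, triplicates, nonlinear regression, reported as pKD.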

[3] = target: T3, Somatostatin receptor type 2 (Homo sapiens, UniProt P30874); experiment: In vitro inhibition of radioligand binding to human somatostatin receptor (hsst2) expressed in CHO-K1 cells.
T3 sequence (P30874 whole entry): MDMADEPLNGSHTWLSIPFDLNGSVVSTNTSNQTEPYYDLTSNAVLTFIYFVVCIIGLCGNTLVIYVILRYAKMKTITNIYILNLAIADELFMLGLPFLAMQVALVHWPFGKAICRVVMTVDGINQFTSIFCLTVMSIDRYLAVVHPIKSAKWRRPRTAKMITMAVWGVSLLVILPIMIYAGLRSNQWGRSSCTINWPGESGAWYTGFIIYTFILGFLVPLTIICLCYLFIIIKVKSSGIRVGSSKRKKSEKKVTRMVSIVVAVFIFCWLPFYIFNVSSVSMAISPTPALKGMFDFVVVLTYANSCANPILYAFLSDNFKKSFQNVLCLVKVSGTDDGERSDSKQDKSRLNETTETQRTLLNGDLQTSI
Outline: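 hsst2 stably expressed in CHO-K1 cells; washed membranes were used. Radioligand was 0.05 nM [125I]MK-678, incubated 90 min at 25 °C in 50 mM HEPES pH 7.4 buffer with BSA, MgCl2 and protease inhibitors. Filtered on PEI-soaked GF/C filters. Specific binding was defined against 1000 nM MK-678.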

[4] = target: T1, Somatostatin receptor type 5; experiment: In vitro inhibition of radioligand binding to human Somatostatin receptor type 5 expressed in CCL-39 cells.; outline: as §2
[5] = target: T4, Somatostatin receptor type 1 (Homo sapiens, UniProt P30872); experiment: In vitro inhibition of radioligand binding to human somatostatin receptor (hsst1) expressed in CHO-K1 cells.; outline: as §1
T4 sequence (P30872 whole entry): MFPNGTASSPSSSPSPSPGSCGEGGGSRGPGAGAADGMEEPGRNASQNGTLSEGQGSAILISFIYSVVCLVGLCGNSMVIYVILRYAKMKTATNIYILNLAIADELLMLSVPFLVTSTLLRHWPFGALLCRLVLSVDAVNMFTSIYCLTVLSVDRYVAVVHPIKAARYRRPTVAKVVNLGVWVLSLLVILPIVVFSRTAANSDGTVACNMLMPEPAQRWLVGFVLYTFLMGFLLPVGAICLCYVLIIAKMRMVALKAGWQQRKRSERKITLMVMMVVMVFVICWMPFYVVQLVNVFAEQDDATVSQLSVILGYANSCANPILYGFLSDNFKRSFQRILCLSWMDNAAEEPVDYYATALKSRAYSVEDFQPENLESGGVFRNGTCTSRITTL

[6] = target: T4, Somatostatin receptor type 1; experiment: In vitro inhibition of radioligand binding to human somatostatin receptor (hsst1) expressed in hSF6 cells.; outline: as §2
[7] = target: T5, Somatostatin receptor type 4 (Homo sapiens, UniProt P31391); experiment: In vitro inhibition of radioligand binding to human somatostatin receptor (hsst4) expressed in CHO-K1 cells.; outline: as §1
T5 sequence (P31391 whole entry): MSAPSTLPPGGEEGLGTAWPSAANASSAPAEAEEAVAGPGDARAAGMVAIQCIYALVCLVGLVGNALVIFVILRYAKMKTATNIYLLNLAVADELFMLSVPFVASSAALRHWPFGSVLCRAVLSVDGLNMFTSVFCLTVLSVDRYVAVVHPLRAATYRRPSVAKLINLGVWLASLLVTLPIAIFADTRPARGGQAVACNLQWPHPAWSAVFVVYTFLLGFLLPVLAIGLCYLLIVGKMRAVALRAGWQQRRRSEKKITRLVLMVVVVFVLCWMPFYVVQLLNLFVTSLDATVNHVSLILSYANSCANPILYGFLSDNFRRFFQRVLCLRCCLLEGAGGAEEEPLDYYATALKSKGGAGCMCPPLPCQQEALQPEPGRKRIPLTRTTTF

[8] = target: T2, Somatostatin receptor type 3; experiment: In vitro inhibition of radioligand binding to human somatostatin receptor (hsst3) expressed in CHO-K1 cells.; outline: as §1
[9] = target: T3, Somatostatin receptor type 2; experiment: In vitro inhibition of radioligand binding to human somatostatin receptor (hsst2) expressed in CHO cells.; outline: as §2
[10] = target: T5, Somatostatin receptor type 4; experiment: In vitro inhibition of radioligand binding to human somatostatin receptor (hsst4) expressed in CHO cells.; outline: as §2

| pKi ([1]; cho-k1) | pKd ([2]; cho) | pKi ([3]; cho-k1) | pKd ([4]; ccl-39) | pKi ([5]; cho-k1) | pKd [6] | pKi ([7]; cho-k1) | pKi ([8]; cho-k1) | pKd ([9]; cho) | pKd ([10]; cho) | pKi [1] | pKd [2] | pKi [3] | pKd [4] | pKi [5] | pKi [7] | pKi [8] | pKd [9] | pKd [10] | Compound |
| --- | --- | --- | --- | --- | --- | --- | --- | --- | --- | --- | --- | --- | --- | --- | --- | --- | --- | --- | --- |
| 7.06 | 6.47 | 7.53 | 6.94 | < 6.00 | 4.88 | 6.01 | 6.10 | 8.21 | 5.58 |  |  |  |  |  |  |  |  |  | C[C@@H](O)[C@@H]1NC(=O)[C@H](CCCCN)NC(=O)[C@@H](Cc2c[nH]c3ccccc23)NC(=O)[C@H](Cc2ccccc2)NC(=O)CN([C@@H](C)c2ccccc2)C(=O)[C@H](Cc2ccccc2)NC1=O |
| 7.47 | 6.39 | 8.63 | 6.54 | < 6.00 | 5.45 | < 6.00 | 6.37 | 8.69 | 5.38 |  |  |  |  |  |  |  |  |  | C[C@H](c1ccccc1)N1CC(=O)N[C@@H](Cc2ccccc2)C(=O)N[C@H](Cc2c[nH]c3ccccc23)C(=O)N[C@@H](CCCCN)C(=O)N[C@@H]([C@@H](C)O)C(=O)N[C@@H](Cc2ccccc2)C1=O |
| 7.00 | 6.55 | 8.16 | 7.16 | < 6.00 | 5.15 | < 6.00 | 6.60 | 8.53 | 5.33 |  |  |  |  |  |  |  |  |  | C[C@@H](O)[C@@H]1NC(=O)[C@H](CCCCN)NC(=O)[C@@H](Cc2c[nH]c3ccccc23)NC(=O)[C@H](Cc2ccccc2)NC(=O)CN(Cc2ccccc2)C(=O)[C@H](Cc2ccccc2)NC1=O |
|  |  |  |  |  | 5.34 |  |  |  |  | 7.60 | 6.28 | 8.29 | 8.12 | < 6.00 | < 6.00 | 6.89 | 9.12 | 5.05 | C[C@@H](O)[C@@H]1NC(=O)[C@H](CCCCN)NC(=O)[C@@H](Cc2c[nH]c3ccccc23)NC(=O)[C@H](Cc2ccccc2)NC(=O)[C@@H]2CCCN2C(=O)[C@H](Cc2ccccc2)NC1=O (cyclo(PF[dW]KTF)) |
